High-throughput results as filed in PubChem BioAssay.
CR mimetic SO: caloric restriction mimetics inhibiting age-related superoxide in yeast; S. cerevisiae aged cells, superoxide DHE fluorescence; hits give low values; superoxide response (% of plate mean), % at 10 µM; 0.18% of 330,000 active;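 active = superoxide response under a set limit, about three screen SD below normal, cut at about 65% in these data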;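 note: yeast aged for seven days with compound at 30 °C before DHE staining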
T cell modulator: T cell immune modulators affecting CD8 T cell-vesicle binding. 2C CD8+ T cell-vesicle binding, flow cytometry; hits give low values. response (vesicle binding), % at 7 µM. 0.068% of 330,000 active. AID 2052;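 active = response, share of CD8 T cells binding vesicles, and their 90th percentile fluorescence all below set limits, cut at about 80% in these data, passing the limit was not always enough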;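 note: values below 100% mean blocked vesicle binding to the CD8+ T cells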
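incubation = binding step 1.5 h, 37 °C, antibody labelling 20 min, ice | test system = 2C mouse CD8+ T cells | read-out basis = percent CD8+ FL2 mean versus row control | controls = Peptide-free naked vesicles (low) and QL9 vesicles with 0.7% DMSO vehicle (high) | detection = flow cytometry of vesicle-bound cells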
proKLK7 act: activators of human kallikrein-7 zymogen. P49862. purified proKLK7, EDANS-DABCYL substrate fluorescence; 100% is mature enzyme control, 0% vehicle. activation, % at 7 µM. 0.9% of 370,000 active;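 active = activation above the mean of all tested compounds plus 3 SD, computed per campaign excluding outliers beyond control limits, cut at about 13% in these data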
Target sequence (P49862 whole entry, looked up): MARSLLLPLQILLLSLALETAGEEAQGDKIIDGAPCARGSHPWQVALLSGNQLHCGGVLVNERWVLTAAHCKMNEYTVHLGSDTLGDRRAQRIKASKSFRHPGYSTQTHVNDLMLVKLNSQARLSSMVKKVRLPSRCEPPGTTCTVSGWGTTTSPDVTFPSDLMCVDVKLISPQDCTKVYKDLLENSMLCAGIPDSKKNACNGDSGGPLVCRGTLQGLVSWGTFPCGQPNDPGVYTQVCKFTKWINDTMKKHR
beta cell repl: inducers of beta-cell replication in MIN6 cells | MIN6 cells proliferation, ATPlite luminescence, 48 h; cells starved in 0.2% serum; 100% = growth in 10% serum | proliferation, % at 10 µM | 0.29% of 330,000 active | AID 2380;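 active = compounds whose signal lies at least 3.5 SD above the mean of all wells on their plate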
Rce1 inhib: blocks yeast Ras-converting enzyme | Q03530 | yeast membranes, quenched prenylated peptide cleavage fluorescence | calls only | 0.27% of 290,000 active | AID 2563;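 active = fall in fluorescence gain of 50% or more versus controls, with final raw signal at or below 3038400; inconclusive = same 50% fall but final raw signal above 3038400; inactive = fall in fluorescence gain under 50%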
Target sequence (Q03530 whole entry, looked up): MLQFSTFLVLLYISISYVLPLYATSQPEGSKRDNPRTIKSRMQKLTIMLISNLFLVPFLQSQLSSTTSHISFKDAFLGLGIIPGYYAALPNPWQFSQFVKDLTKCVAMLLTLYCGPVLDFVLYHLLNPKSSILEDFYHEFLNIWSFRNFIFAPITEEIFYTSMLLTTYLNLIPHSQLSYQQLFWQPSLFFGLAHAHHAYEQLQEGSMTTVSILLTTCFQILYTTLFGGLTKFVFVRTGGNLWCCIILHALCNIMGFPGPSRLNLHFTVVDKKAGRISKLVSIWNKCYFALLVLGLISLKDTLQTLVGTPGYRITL
V-ATPase pHluor: yeast V-ATPase proton transport regulation by pHLuorin | S. cerevisiae, pHLuorin cytosolic pH fluorescence | response, % at 10 µM | 0.37% of 350,000 active; in the data active = response mostly above about 7.3%, no sharp cut-off; inactive = mostly below about 5.4%; note: actives read high
proKLK7 act conf: proKLK7 activation, confirmation. shares compounds with proKLK7 act. purified proKLK7, EDANS-DABCYL substrate fluorescence; scaled: vehicle 0, mature enzyme 100. activation, % at 7 µM. 68% of 3,200 active. AID 686949;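 active = activation, as change over the incubation, above the mean of all tested compounds plus 3 SD, cut at about 13% in these data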
EDANS-DABCYL int: counter-screen for kallikrein-7 activators: EDANS-DABCYL optical interference | EDANS-DABCYL substrate fluorescence interference, no enzyme, 4 h; solvent 0%, active enzyme control 100% | activation, % at 7 µM | 80% of 3,200 active | shares compounds with proKLK7 act;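 active = activation above the all-compound mean plus 3 SD, ignoring values outside control-based bounds, cut at about 4.8% in these data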;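 note: value is the 4 h activation minus the activation read at time zero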
K7 EDANS ctr: EDANS fluorescence interference in dose response, no enzyme; shares compounds with proKLK7 act; EC50, µM; EDANS-DABCYL peptide fluorescence interference; 20% of 250 active; AID 720493;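 active = compounds that raise the fluorescence signal in this interference counterscreen, with EC50 at or below 10 µM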;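 note: intact quenched peptide substrate alone read at 355 nm excitation and 520 nm emission; signal is fluorescence gain from T0 to T4 after four hours at room temperature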
Hits are given with their value; . = inactive; ? = inconclusive; / = no result given. Compounds with a hit are over-represented: about 1.9% of the library has one in this group of screens.

SMILES | CR mimetic SO | T cell modulator | proKLK7 act | beta cell repl | Rce1 inhib | V-ATPase pHluor | proKLK7 act conf | EDANS-DABCYL int | others
Cc1ccsc1/C=C1\Oc2cc(O)ccc2C1=O | / | / | 15.0 | / | / | . | 21.2 | 24.1
COCCN1C=C(C(=O)OC)C(c2ccccc2Cl)C(C(=O)OC)=C1 | . | . | 42.3 | . | . | . | . | .
Cc1c(C)c2c(OCC(=O)NC3CC3)cc3c(c2oc1=O)CCC(C)(C)O3 | . | . | . | . | . | . | / | /
CC(=O)Nc1ccc2nc3ccccc3nc2c1 | 52.0 | . | 43.3 | . | . | . | 45.5 | 42.5
CNc1ccc(Cl)cc1C(N)=O | . | . | 16.6 | . | . | . | . | 20.0
Cc1cccc(C2=NN(c3ccccc3)[C@@H](C(=O)N3CCOC3=O)[C@@H]2C)c1 | . | / | 25.6 | / | / | . | 114.2 | 70.1
COc1ccc(CNCC#Cc2ccc(C(F)(F)F)cc2)c(OC)c1 | / | / | . | / | / | / | / | /
COc1ccccc1CC(=O)Nc1ccc(NC(=O)c2cccs2)cc1 | . | . | 52.0 | . | . | . | 72.5 | 59.5 | K7 EDANS ctr=8.18
O=C(Cc1ccc2c(c1)OCCO2)N1CCN(S(=O)(=O)c2cccc(Cl)c2Cl)CC1 | . | . | . | . | . | . | / | /
COc1cc2c(cc1OC)CN(Cc1ccc(F)cc1)CC2 | . | . | 39 | . | . | . | 14 | 18
COc1ccc(C(=O)COc2ccc3ccc(=O)oc3c2)c(OC)c1 | . | . | . | . | . | . | / | /
COC(=O)C1=CN(C2CC2)C=C(C(=O)OC)C1c1ccccc1OC | . | . | 36.6 | . | . | . | 77.9 | 78.4
Cc1ccccc1-n1c2nc(=O)n(C)c(=O)c-2cc2ccccc21 | . | . | 20.7 | . | . | . | 29.8 | 19.3 | K7 EDANS ctr=.
CC1(C)OC(C)(C)C(=N/O)/C1=N\N | / | / | . | / | / | / | / | /
Cc1ccc([C@H]2C[C@H](n3cc(COC(=O)c4ccccc4)nn3)[C@@H](O)CN2C(=O)C2CCCCC2)cc1 | / | / | . | / | / | . | / | /
Fc1cccc(-c2cc3nc4c(c(N5CCC6(CC5)OCCO6)n3n2)CCCC4)c1 | . | . | . | . | . | . | / | /
Oc1ccc(C=Nc2ccccc2-c2nc3ccccc3[nH]2)c(O)c1 | . | . | 38 | . | ? | . | . | .
CCC1NC(C(=O)O)Cc2c1[nH]c1ccccc21 (stereo unspecified) | . | . | 36 | . | . | . | . | 9.8
Cc1ccc(-c2cc(C(=O)NN=Cc3cc(Br)ccc3O)[nH]n2)cc1C | / | / | . | / | / | / | / | /
COC(=O)c1c(C)nc2nonc2c1N | . | . | 14 | . | . | . | 47 | 49
CN(CC(=O)Nc1ccc(Cl)c(C(F)(F)F)c1)C(=O)C1CSC2(C)CCC(=O)N12 (stereo unspecified) | . | . | . | . | . | . | / | /
Cc1cc(C)[n+](-c2ccc(C(C)C)cc2)c2[nH]c(=O)[nH]c(=O)c12 | . | . | 27.4 | . | ? | . | 61.0 | 65.2
Nc1ccc(-c2nc3ccc(N)cc3s2)cc1 | . | . | 61 | . | ? | . | 67 | 70
OC1CCCN(Cc2c3ccccc3cc3ccccc23)C1 (stereo unspecified) | . | . | 15 | . | . | . | . | .
N#Cc1cc(C(=O)c2ccccc2O)cn(-c2nccs2)c1=O | . | . | 12.9 | / | . | . | 25.0 | 23.4
SMILES | CR mimetic SO | T cell modulator | proKLK7 act | beta cell repl | Rce1 inhib | V-ATPase pHluor | proKLK7 act conf | EDANS-DABCYL int | others
Cc1ccc(S(=O)(=O)NN2C(=O)c3ccccc3NC2c2ccccn2)cc1 (stereo unspecified) | . | . | 20.3 | . | . | . | . | 4.4
CC(=NNC(=O)CSc1nnc(-c2ccccc2)n1-c1ccccc1)c1ccc2ccccc2c1 | / | / | . | / | / | / | / | /
Cc1ccc(S(=O)(=O)NCc2ccc(C(=O)NC3CCC(O)CC3)cc2)cc1C (stereo unspecified) | . | . | . | . | / | . | / | /
Cc1nnc(SCC(=O)N2CCN(S(=O)(=O)c3ccccc3)CC2)n1Cc1ccccc1 | . | . | . | . | . | . | / | /
CN1CCC(N2CCN(C3CN(Cc4cn(Cc5cccc(C(F)(F)F)c5)nn4)S(=O)(=O)C3)CC2)CC1 (stereo unspecified) | / | / | . | / | / | / | / | /
Cc1ccc(-c2nc3ncccc3o2)cc1N | . | . | . | . | . | . | / | /
CN1CCN(Cc2c(O)ccc3cc(-c4ccccn4)c(=O)oc23)CC1 | . | . | 67 | . | / | . | 77 | 69
CCOC(=O)c1c(-c2ccccc2)oc2ccc(OCC(=O)O)cc12 | . | . | 25 | . | ? | . | 25 | 25
O=C1c2ccccc2NC(c2ccncc2)N1c1ccccn1 (stereo unspecified) | . | . | 36 | . | . | . | 18 | 29
COC(=O)c1nn(-c2ccc3c(c2)OCO3)cc1O | . | . | 13 | . | . | . | . | .
CCN1c2ccccc2-c2nc3ccccc3n2C1c1ccncc1 (stereo unspecified) | . | . | . | . | . | . | / | /
O=C(c1cccc(S(=O)(=O)NCc2ccc3c(c2)OCO3)c1)N1CCCC1 | . | . | . | . | / | . | / | /
Cc1c(O)c(CN2CCCCC2)cc2c3c(c(=O)oc12)CCC3 | . | . | 44 | . | . | . | 73 | 76
CCOC(=O)C1=C(C)NC(C)=C(C(=O)OCC)C1C(=O)OCC(=O)N(C)Cc1ccccc1 | . | . | . | . | / | . | / | /
Nc1ccc(-c2nc3ncccc3o2)c(O)c1 | . | . | 21 | . | ? | . | 22 | 21
COc1ccc(NC(=O)CCC(=O)Nc2cc(OC)c(NC(=O)c3cccs3)cc2OC)cc1 | . | . | . | . | / | . | / | /
CCOC(=O)c1c(NC(=O)CSc2nnc(-c3cccnc3)n2Cc2ccco2)sc(C)c1C | . | . | 13.5 | . | . | . | . | .
CC(C)[C@H](NC(=O)OCc1ccccc1)C(=O)OCc1cc(=O)oc2cc(O)ccc12 | . | . | 28 | . | . | . | 62 | 60
O=C(Nc1cccc(NC(=O)c2ccc(-c3ccc(Br)cc3)o2)c1)c1ccco1 | . | . | 440 | . | . | . | 446 | 213
COC(=O)[C@]12C[C@H](CC(=O)N3CCCC3)C(=O)N(CCc3ccc(OC)c(OC)c3)C1=C[C@H](C(C)(C)C)O[C@@H]2C | / | / | . | / | / | / | / | /
N#Cc1ccc2c(c1)nc1ccccn12 | . | . | 21 | . | ? | . | 27 | 23 | K7 EDANS ctr=.
